ChEMBL document CHEMBL3046420, “A new antifungal and cytotoxic C-methylated flavone glycoside from Picea neoveitchii” (2012)

Legend:
Type in all cases: functional
[1] = tested on: Pyricularia grisea; test: Antifungal activity against Magnaporthe grisea assessed as mycelial growth inhibition at 100 ug/disk after 2 to 4 days by disk diffusion method relative to control; settings: for zone of inhibition at 100 µg/disc: read-out: DIZ; for inhibition of growth at 100 µg/disc: read-out: GI
Outline: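 Modified disc diffusion on PDA in 90 mm plates. Each 5 mm filter disc was loaded with 10 µL of a 10 mg/mL MeOH solution, air-dried and placed at the plate centre. Four 5 mm fungal plugs were set 20 mm from the disc. MeOH discs served as blank and carbendazim as positive control. Plates were incubated at 29 °C for 2–4 days. Inhibition zone (mm) was expressed as % of the carbendazim zone. Triplicate.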

[2] = tested on: Thielaviopsis paradoxa; test: Antifungal activity against Ceratocystis paradoxa assessed as mycelial growth inhibition at 100 ug/disc after 2 to 4 days by disk diffusion method relative to control; settings: for zone of inhibition at 100 µg/disc: read-out: DIZ; for inhibition of growth at 100 µg/disc: read-out: GI
Outline: (§1)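 Disc diffusion on PDA in 90 mm Petri plates. Sterile 5 mm filter paper discs were loaded with 10 µL of a 10 mg/mL MeOH solution, air-dried and set at the plate centre. Four 5 mm fungal plugs were placed inverted 20 mm from the disc. Plates were incubated at 29 °C for 2–4 days, until growth in the MeOH blank reached the centre. The inhibitory zone was measured in mm and expressed as % of the carbendazim zone. Triplicate.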

[3] = Cytotoxicity against Spodoptera litura cells assessed as growth inhibition at 20 mg/L after 24 hr by MTT assay relative to control; settings: read-out: GI
Outline: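 SL cells were grown in Grace's insect medium with 9% newborn calf serum at 27.5 °C and used in log phase. Cells were seeded in 96-well plates for 24 h, then exposed for 24 h to compound (DMSO stock diluted in medium); controls got 0.5% DMSO. MTT (0.5 mg/mL) was added for 4 h, formazan dissolved in DMSO, and A570 read. Three separate experiments.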

[4] = tested on: Alternaria mali; test: Antifungal activity against Alternaria mali assessed as mycelial growth inhibition at 100 ug/disk after 2 to 4 days by disk diffusion method relative to control; settings: for zone of inhibition at 100 µg/disc: read-out: DIZ; for inhibition of growth at 100 µg/disc: read-out: GI; outline: as §1
[5] = tested on: Athelia rolfsii; test: Antifungal activity against Athelia rolfsii assessed as mycelial growth inhibition at 100 ug/disk after 2 to 4 days by disk diffusion method relative to control; settings: Agroathelia rolfsii; for zone of inhibition at 100 µg/disc: read-out: DIZ; for inhibition of growth at 100 µg/disc: read-out: GI; outline: as §1

Compound	zone of inhibition at 100 µg/disc [1] [mm]	inhibition of growth at 100 µg/disc [1] [%]	zone of inhibition at 100 µg/disc [2] [mm]	inhibition of growth at 100 µg/disc [2] [%]	inhibition of growth at 20 µg/mL [3] [%]	zone of inhibition at 100 µg/disc [4] [mm]	inhibition of growth at 100 µg/disc [4] [%]	zone of inhibition at 100 µg/disc [5] [mm]	inhibition of growth at 100 µg/disc [5] [%]
O=c1c(O[C@@H]2O[C@H](CO)[C@@H](O)[C@H](O)[C@H]2O)c(-c2ccc(O[C@@H]3O[C@H](CO)[C@@H](O)[C@H](O)[C@H]3O)cc2)oc2cc(O)cc(O)c12	0	0	0	0	23.1	2.4	24.2	3.7	31.9
COC(=O)Nc1nc2ccccc2[nH]1 [CARBENDAZIM]	18.6	100	25.7	100	–	9.9	100	11.6	100
O=c1cc(-c2ccc(O)cc2)oc2cc(O[C@@H]3O[C@H](CO)[C@@H](O)[C@H](O)[C@H]3O)cc(O)c12 [APIGETRIN]	3.3	17.7	0	0	7.8	5.8	58.6	4.8	41.4
C=C(C)[C@H]1Cc2c(ccc3c2O[C@@H]2COc4cc(OC)c(OC)cc4[C@@H]2C3=O)O1 [ROTENONE]	–	–	–	–	74.4	–	–	–	–
COc1cc(CCCO)ccc1O[C@@H]1O[C@H](CO)[C@@H](O)[C@H](O)[C@H]1O [DIHYDROCONIFERIN]	8.6	46.2	0	0	4	3.1	31.3	0	0
COc1c(-c2ccc(O[C@@H]3O[C@H](CO)[C@@H](O)[C@H](O)[C@H]3O)cc2)oc2c(O[C@@H]3O[C@H](CO)[C@@H](O)[C@H](O)[C@H]3O)c(O)c(C)c(O)c2c1=O	5.7	30.6	0	0	64.4	4.3	43.4	4.8	41.4
COc1cc([C@H]2Oc3c(O)cc(CCCO)cc3[C@@H]2CO)ccc1O[C@@H]1O[C@@H](C)[C@H](O)[C@@H](O)[C@H]1O [MASSONIANOSIDE B]	7	37.6	5.6	21.8	17.9	8.8	88.9	0	0
O=C(/C=C/c1ccc(O)cc1)OC[C@H]1O[C@@H](Oc2c(-c3ccc(O)cc3)oc3cc(O)cc(O)c3c2=O)[C@H](O)[C@@H](O)[C@@H]1O [TILIROSIDE]	0	0	7.1	27.6	65	5.5	55.6	2.6	22.4
C[C@@H]1O[C@@H](OC[C@H]2O[C@@H](OC(=O)/C=C/c3ccccc3)[C@H](O)[C@@H](O)[C@@H]2O)[C@H](O)[C@H](O)[C@H]1O [GLEDITSCHIASIDE A]	0	0	0	0	62.2	0	0	0	0
COc1c(-c2ccc(O)cc2)oc2c(O[C@@H]3O[C@H](CO)[C@@H](O)[C@H](O)[C@H]3O)c(O)c(C)c(O)c2c1=O	7.6	40.9	6.2	24.1	62.5	7.2	72.7	9.4	81
O=c1ccc2ccc(O[C@@H]3O[C@H](CO)[C@@H](O)[C@H](O)[C@H]3O)cc2o1 [SKIMMIN]	0	0	1.5	5.8	15.3	0	0	2.8	24.1
